TNAP act hiacc – increases human TNAP activity under high phosphate acceptor concentration | P05186 | AID 1136 | 200,000 tested, under 10 active | purified TNAP, CDP-star luminescence, 1 M DEA, 30 min; hits give high values; 0 = EDTA background, 1 = DMSO-only activity | activation factor at 20 µM;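 active = activation factor at least 2 at 20 µM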
Target sequence (P05186 whole entry, looked up): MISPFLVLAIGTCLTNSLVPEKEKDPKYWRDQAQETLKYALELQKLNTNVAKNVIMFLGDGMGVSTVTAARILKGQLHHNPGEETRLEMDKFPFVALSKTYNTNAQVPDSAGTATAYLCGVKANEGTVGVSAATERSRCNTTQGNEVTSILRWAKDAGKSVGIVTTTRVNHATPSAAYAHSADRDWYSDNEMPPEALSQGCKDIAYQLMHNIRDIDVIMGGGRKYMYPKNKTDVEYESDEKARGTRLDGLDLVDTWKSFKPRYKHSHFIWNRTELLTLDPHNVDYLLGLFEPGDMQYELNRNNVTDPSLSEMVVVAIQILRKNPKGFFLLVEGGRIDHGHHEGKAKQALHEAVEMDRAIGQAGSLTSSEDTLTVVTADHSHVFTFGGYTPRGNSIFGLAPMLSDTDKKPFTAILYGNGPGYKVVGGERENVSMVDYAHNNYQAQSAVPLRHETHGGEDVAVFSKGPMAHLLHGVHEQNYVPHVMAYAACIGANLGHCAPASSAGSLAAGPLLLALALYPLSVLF
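Test system – human TNAP · Doses – 20 µM single point · Incubation – 30 min, room temperature · Signal – luminescent substrate turnover signal · Read-out basis – activation factor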
TNAP inh no acc – blocks human TNAP activity with no phosphate acceptor present; P05186; purified TNAP, CDP-star luminescence, 30 min; inhibition, % at 20 µM; 200,000 tested, 0.26% active; AID 1012;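 active = tissue-nonspecific alkaline phosphatase inhibition above about 50% at 20 µM in the single-dose screen, limit read from the data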;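 also: 0% = DMSO negative control and 100% = EDTA positive control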
RAM network inh – yeast RAM network inhibition; S. cerevisiae dse1pr::URA3 reporter, 5-FOA growth OD615, 2 d; analog-sensitive cbk1-as2 kinase mutant strain; inhibition, % at 50 µM; 190,000 tested, 1.8% active; AID 868;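 active = inhibition above a set limit, 3 SD over mean compound inhibition, cut at about 8.4% in these data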;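 also: 0% = DMSO-only wells with no growth and 100% = 10 µM 1-NA-PP1 full growth; inhibition rescues growth on 5-FOA so higher OD means more RAM inhibition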
BB579 growth dn – yeast BB579 growth reduction in restrictive medium; S. cerevisiae BB579 growth, OD615, 48 h; inhibition, % at 10 µM; 140,000 tested, 0.51% active; AID 804;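 active = inhibition above a set limit, 3 SD over the mean compound inhibition, cut at about 44% in these data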
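Assay system – yeast BB579 (DeaD) · Dosing – single compound dose of 10 µM, 0.25% DMSO final · Detection – OD615 turbidity measurement · Buffer or medium – CSMM-D restrictive synthetic medium containing dextrose (glucose) · Benchmarks – positive control amphotericin B 10 µg/mL · Incubation – 48 h exposure, 30 °C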
Yeast lifespan up – yeast lifespan extension | AID 775 | S. cerevisiae growth with nicotinamide, OD615; deaD strain in restrictive glucose medium | inhibition of the nicotinamide effect, % at 10 µM | 130,000 tested, 0.68% active;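 active = inhibition above a set limit, placed 3 SD over the median of all compounds, cut at about 26% in these data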;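 also: 0% = nicotinamide-treated wells and 100% = cells grown without nicotinamide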
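System: Modified budding yeast, DeaD strain | Buffer or medium: Restrictive glucose medium | Also added: 1.5 mM nicotinamide | Doses: 10 µM single point, 0.25% DMSO | Schedule: 48 h compound exposure at 30 °C, humidified | Detection: Absorbance at 615 nm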
TNAP inh hi DEA – inhibitors of human TNAP at high phosphate acceptor concentration | AID 1135 | inhibition, % at 20 µM | 200,000 tested, 0.03% active | P05186 | purified TNAP, CDP-star luminescence, 1 M DEA;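 active = over 50% inhibition of tissue-nonspecific alkaline phosphatase at 20 µM in the single-dose screen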;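 also: plate controls were DMSO wells for no effect and EDTA-quenched wells as full inhibition for full effect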
RAM 5-FOA – restores 5-FOA growth of efflux-deficient yeast; shares compounds with RAM network inh; S. cerevisiae efflux-deficient reporter strain, 5-FOA growth OD615, 2 days; max inhibition, %; 1,200 tested, under 10 active; call rule not given here;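 also: plate controls were vehicle for no effect and reference inhibitor for full effect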
* hit, by the source's call; · = no result given. An excerpt weighted towards active compounds, which were near 2.8% of everything screened.

SMILES | TNAP act hiacc | TNAP inh no acc | RAM network inh | BB579 growth dn | Yeast lifespan up | TNAP inh hi DEA | RAM 5-FOA
CCOCCCNC(=S)N1CCC(NC(=O)C23CC4CC(CC(C4)C2)C3)CC1 | 1 | -7 | 2 | · | · | 1 | ·
CCSc1cc(N2CCCC2)nc(-c2ccccc2)n1 | 1.1 | -4 | 0 | -27 | -6 | -6 | ·
Oc1cccc(-c2nc3c4c(ncn3n2)-c2ccccc2CC42CCCC2)c1 | 1 | -9 | 7 | -32 | -17 | -4 | ·
O=C(Nc1ncccn1)C1CCCCC1 | 1 | -5 | 3 | · | · | -4 | ·
CC(C)CN1CCNC(=O)C1CC(=O)NCc1cnn(-c2cccc(F)c2)c1 (stereo unspecified) | 1 | -8 | 4 | · | · | -4 | ·
O=C(N/N=C/c1c[nH]c2ccccc12)c1cc(-c2ccc(-c3ccccc3)cc2)n[nH]1 | 1 | 3 | 2 | -56 | -6 | -2 | ·
Cc1ccc(SCCNC(=O)c2ccc(C)c(S(=O)(=O)Nc3ccccc3C)c2)cc1 | 1 | -12 | 17* | -18 | -19 | -3 | 3
CCC(=O)NC(Nc1nc(C)cs1)(C(=O)OC)C(F)(F)F (stereo unspecified) | 1 | -5 | 1 | -45 | 6 | -3 | ·
COc1cc(C=O)ccc1OCCCOc1ccc([N+](=O)[O-])cc1 | 1 | -10 | 6 | -17 | -2 | -1 | ·
CC(C)CNS(=O)(=O)c1ccc(CCC(=O)Nc2cc(Cl)ccc2Oc2ccccc2)cc1 | 1 | -9 | 13* | -40 | -5 | -4 | 3
O=C(Nc1cccc(S(=O)(=O)Nc2ccccc2Cl)c1)c1ccc(Cl)nc1 | 1 | -6 | 4 | -3 | 4 | -3 | ·
c1cnc(N2CCN(c3cnccn3)CC2)nc1 | 1 | -16 | 0 | · | · | -4 | ·
O=C(CCSCc1ccc(Cl)cc1)NCc1ccco1 | 1 | -11 | 1 | · | · | -4 | ·
O=C(NCc1ccc(F)cc1)c1ccc(S(=O)(=O)Nc2cccc(C(F)(F)F)c2)cc1 | 1 | 9 | 13* | -22 | 4 | -1 | 2
CC(=O)c1ccc(NC(=O)COC(=O)CCC(=O)c2cccs2)cc1 | 1 | -23 | 2 | -31 | -5 | -1 | ·
COc1cccc(N/C(SCc2ccccc2C)=C(/C#N)C(=O)NCc2cccs2)c1 | 1 | -8 | 20* | -66 | 4 | 3 | 4
CCc1cc2c(=O)n(Cc3ccco3)c(SCc3c(C)noc3C)nc2s1 | 1 | -11 | 13* | -49 | -3 | -3 | 7
CSc1ccc(Cl)c(C(=O)NCCOc2cc(C)ccc2C(C)C)c1 | 1 | -13 | 13* | -10 | -6 | -5 | 2
Cc1cccc(NC2=Nc3ccccc3N3C2=Nc2c(c(C)nn2-c2ccccc2)C3c2ccc(O)c(O)c2)c1 (stereo unspecified) | 1 | -1 | 12* | 7 | -8 | 3 | 9
CCCCN(CCCC)C1=Nc2ccccc2N/C1=C(/C#N)C(=O)OCC | 0.9 | 2 | 16* | -34 | 1 | 6 | 6
N=c1oc2ccccc2cc1-c1nc2ccccc2c(=O)[nH]1 | 1 | -16 | 1 | -10 | -14 | -4 | ·
CCCCOc1nc2ccccc2nc1C(C#N)C(=O)NC1CCCCC1 (stereo unspecified) | 1 | 3 | 12* | -36 | -6 | -1 | 9
COc1cccc(N/C(SCc2cccc([N+](=O)[O-])c2)=C(/C#N)C(=O)NCc2cccs2)c1 | 1 | -4 | 17* | -10 | 9 | -2 | 4
CCOc1cc(/C=N/N=C2/NC(=O)C(CC(=O)O)S2)ccc1OS(=O)(=O)c1ccc(C)cc1 (stereo unspecified) | 1.1 | -4 | 12* | · | · | -5 | 2
O=C(CSCc1ccccc1)Nc1cccc(C(=O)Nc2ccccc2C(=O)O)c1 | 1 | -7 | 13* | 8 | -21 | -2 | 2
SMILES | TNAP act hiacc | TNAP inh no acc | RAM network inh | BB579 growth dn | Yeast lifespan up | TNAP inh hi DEA | RAM 5-FOA
Cc1ccccc1OCCNc1cc(N2CCCCC2)ccc1[N+](=O)[O-] | 1 | 1 | 14* | -30 | 2 | 5 | 5
CC(C)(C)OC(=O)NCCCCCNC(=O)c1[nH]cnc1C(=O)N[C@@H](Cc1ccccc1)C(=O)OCc1ccccc1 | 1.1 | -14 | 13* | · | · | -6 | 7
COc1cccc(/C=C2\SC(=S)N(C(Cc3ccccc3)C(=O)O)C2=O)c1 (stereo unspecified) | 1 | -6 | 12* | · | · | -3 | 1
Cn1c(=O)n(C)c2cc(S(=O)(=O)NCCO)ccc21 | 1.1 | -15 | 0 | -73 | 1 | -7 | ·
CC(=O)Nc1ccc(C(=O)N/N=C/c2cc(Br)cc(Br)c2O)cc1 | 1 | -7 | 4 | · | · | 0 | ·
Cc1cccc(C)c1OCC(O)Cn1c2ccccc2c2ccccc21 (stereo unspecified) | 1.1 | -11 | 15* | -34 | -5 | -9 | 7
Cc1ccc(C)c(OCCn2cc(/C=C(\C#N)C(=O)NCC3CCCO3)c3ccccc32)c1 (stereo unspecified) | 1.1 | -5 | 7 | -2 | -7 | -5 | ·
Cc1ccccc1C(OCCN(C(C)C)C(C)C)c1ccccc1 (stereo unspecified) | 1 | -8 | 1 | -23 | 6 | -1 | ·
O=C(NCc1cccnc1)C(=O)NCC1OCCN1S(=O)(=O)c1ccc(F)cc1 (stereo unspecified) | 1.1 | -3 | 1 | -1 | 1 | -5 | ·
COc1cc([N+](=O)[O-])ccc1NC(=O)CN1CCN(C(=O)c2ccco2)CC1 | 1.1 | -8 | 2 | · | · | -6 | ·
c1ccc(CSc2nnc(SCc3ccccn3)s2)nc1 | 1 | -7 | 1 | -22 | -5 | -4 | ·
COc1ccccc1-n1cnnc1SCC(=O)NCC1CCCO1 (stereo unspecified) | 1 | 0 | 0 | · | · | 4 | ·
O=C(CCSc1nc(-c2ccco2)cc(C(F)(F)F)n1)NCc1ccccn1 | 1.1 | -11 | 1 | -52 | -2 | -6 | ·
Cc1ccc(C)c(N2CCN(C(=O)c3ccc(Cn4c(=S)[nH]c5ccc(N6CCOCC6)cc5c4=O)cc3)CC2)c1 | 1 | -5 | 13* | · | · | -2 | 3
Fc1ccc(CSc2nnc(Cc3sc(-c4ccccc4)nc3-c3ccccc3)o2)cc1 | 1.1 | -6 | 22* | -71 | 13 | -7 | 2
